Measured values: ChEMBL document CHEMBL4400548, “Structure-Based in Silico Screening Identifies a Potent Ebolavirus Inhibitor from a Traditional Chinese Medicine Library” (J Med Chem, 2019)
Calls of active or inactive are those of the source. The calls are words filed in the database; no cut-off is given here.

What was measured:
[1] = test system: Ebolavirus; assay: Antiviral activity against HIV-1-derived Ebolavirus pseudoparticle infected in human TZM-bl cells after 48 hrs by beta-gal based reporter assay; type: functional, organism-based; details: Orthoebolavirus
Procedure, shortened: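 TZM-bl cells were plated at 2 × 10^4 per well 24 h ahead and chilled on ice. EBOVpp (1 in 10 dilution) was spinoculated at 2100g for 30 min at 4 °C, then removed with a PBS wash. Compound (100–0.125 μM) was added in DMEM/5% FBS for 48 h at 37 °C. Cells were fixed in 2% PFA, X-gal stained and imaged for infected/total cells. Triplicate runs; sigmoidal fit for IC50.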

[2] = test system: Ebola virus - Zaire (1995); assay: Binding affinity to recombinant Ebola virus Zaire Mayinga-76 Envelope glycoprotein assessed as change in melting temperature up to 500 uM by SYPRO-dye based thermal shift assay

Row | SMILES | IC50 [1] [nM] | IC80 [1] [nM] | Activity [2]
1 | NC(=O)C1CCN(CCOc2ccc(-c3n[nH]cc3-c3ccccc3)c(O)c2)CC1 | 3100 | 50000 | Active
2 | O=C(/C=C/C1=Cc2ccccc2OC1)c1ccc(O)cc1 | – | – | inactive
3 | COc1ccc(CC(=O)c2c(C)cc(O)cc2O)cc1 | – | – | inactive
4 | O=C(/C=C/c1cc(Br)cc2c1OCOC2)c1cc(F)ccc1O | – | – | inactive
5 | Nc1ccc(SSc2ccc(N)cc2)cc1 | – | – | inactive
6 | CN(C)CCOc1ccc(/C(=C(/CCCl)c2ccccc2)c2ccccc2)cc1 [TOREMIFENE] | 90 | 3000 | –
7 | Cc1[nH]nc(-c2ccc(OCCN3CCC(C(N)=O)CC3)cc2O)c1-c1ccc(Cl)cc1 | 50 | 390 | Active
8 | N#Cc1cc(N)ccc1Sc1cccc(C(F)(F)F)c1 | – | – | inactive
